Entries after “also recorded” stand apart in the source; their conditions may differ.
Legend:
[1] = system: Hela-Parkin or Hela-Parkin/USP30 cells
USP30 [2] = molecular target: T1, USP30 (Homo sapiens, UniProt Q70CQ3); assay: TOM20 ubiquitination and turnover; assay type: cell-based
T1 sequence (Q70CQ3 1-517): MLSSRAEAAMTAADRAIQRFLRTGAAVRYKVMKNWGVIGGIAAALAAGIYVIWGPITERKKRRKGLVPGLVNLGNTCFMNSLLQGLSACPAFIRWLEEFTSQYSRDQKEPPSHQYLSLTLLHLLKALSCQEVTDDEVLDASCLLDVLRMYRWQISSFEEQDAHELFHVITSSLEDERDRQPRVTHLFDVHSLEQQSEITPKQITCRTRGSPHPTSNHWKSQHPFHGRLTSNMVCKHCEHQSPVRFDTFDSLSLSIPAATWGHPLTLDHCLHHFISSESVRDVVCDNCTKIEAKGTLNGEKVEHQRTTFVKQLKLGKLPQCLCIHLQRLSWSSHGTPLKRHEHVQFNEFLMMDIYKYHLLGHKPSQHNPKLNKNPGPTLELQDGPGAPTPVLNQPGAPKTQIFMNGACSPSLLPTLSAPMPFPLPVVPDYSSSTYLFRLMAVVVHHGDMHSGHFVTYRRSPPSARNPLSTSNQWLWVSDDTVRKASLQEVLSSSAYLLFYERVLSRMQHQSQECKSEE
Procedure, shortened: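 HeLa-Parkin cells, with or without lentivirally expressed Myc-USP30, were pretreated with test compound at several concentrations. They were then exposed to 5 μM oligomycin plus 5 μM antimycin A for up to 18 h, with 10 μM QVD during 18 h exposures. RIPA lysates (pH 8.0, on ice) were immunoblotted for ubiquitinated TOM20, TOM20, TOM40 and TIM23 with infrared detection. Three independent experiments.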

[3] = system: HeLa-Parkin cells expressing USP30; assay: FACS analysis of A/O-induced mitophagy using mt-Keima fluorescence; assay type: cell-based
Procedure, shortened: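 HeLa-Parkin and HeLa-Parkin cells with lentivirally expressed Myc-USP30, stably expressing mt-Keima, grown in DMEM/10% FBS. Pretreated with DMSO or test compound at 3 μg/ml, then exposed to 1 μM oligomycin plus 1 μM antimycin A for 1.5 h (legend: 2 h). Cells were trypsinized, PBS-washed and resuspended in PBS. Flow cytometry scored cells with lysosomal (pH 4) mt-Keima.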

[4] = system: Hela cells, Hela cells expressing YFP-Parkin and PINK1 KO Hela cells expressing YFP-Parkin; assay type: cell-based
Procedure, shortened: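 Parental HeLa, HeLa stably expressing YFP-Parkin, and PINK1 KO HeLa expressing YFP-Parkin were pretreated with test compound at 1 or 3 μg/ml. They were then given 5 μM oligomycin plus 5 μM antimycin A; the 18 h exposure included 10 μM QVD. Cells were lysed on ice in RIPA buffer (pH 8.0, protease inhibitors) and blotted for TOM20 ubiquitination, TOM20 and NDP52. Infrared secondaries were imaged; three independent experiments.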

[5] = system: Hela-Parkin and Hela-Parkin cells expressing USP30; assay: Seahorse assay of oxygen consumption; assay type: cell-based; details: 24 h of ST-539 treatment at high dose
WT and Mfn2−/− MEF cells = assay: Mitochondrial morphology by confocal microscopy; assay type: cell-based, mouse; details: 3 or 10 μg/ml ST-539, 24 h
[6] = Plasma pharmacokinetics after i.p. injection, LC-MS/MS; assay type: in vivo; details: 25 mg/kg i.p., mice
Procedure, shortened: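 Adult male mice were dosed once at 25 mg/kg i.p. with test compound in 1% DMSO/sesame oil. Serial blood was taken at 0.083, 0.25, 0.5, 1, 2, 4 and 8 h, with terminal cardiac puncture at 24 h, into K2EDTA tubes kept on ice. Plasma was frozen at −70 °C and assayed by LC-MS/MS (n=3 per time point). Parameters were derived from the concentration-time curve.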

[7] = Tissue concentrations 24 hours post-dose, LC/MS/MS; assay type: in vivo; details: 25 mg/kg i.p., Male C57BL/6 Mice
Procedure, shortened: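 Mice were given a single 25 mg/kg i.p. dose of test compound in 1% DMSO/sesame oil and euthanized at 24 h. Transcardial perfusion preceded brain collection; heart was also harvested. Tissues were rinsed in cold distilled water, blotted dry, weighed and stored on dry ice. Concentrations (ng/g) were measured by LC/MS/MS.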

mt-Keima mice [8] = assay: In vivo mitophagy in mt-Keima mice
Procedure, shortened: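 mt-Keima mice of both sexes received test compound in 1% DMSO/sesame oil at 25 mg/kg/day i.p. for five doses; controls got vehicle (n=4 control, n=5 treated). In heart and liver sections, mt-Keima was excited sequentially at 458 and 561 nm with 570–695 nm emission. Four images per tissue were averaged and normalized to the control mean (set to one). Heart and liver LC3 I/II were immunoblotted against actin.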

mt-Keima mice [9] = details: mouse, in vivo
USP30 [10] = molecular target: T1, USP30; details: this compound and similar structures; cited from earlier work

For `N#CC(C#N)=NNc1ccc(OC(F)(F)F)cc1` [FCCP, Carbonyl cyanide-p-trifluoromethoxyphenylhydrazone], the “TMRM staining (mitochondrial membrane potential)” value [1] was “significant loss of staining”.
In the case of `CC(C)(C)NS(=O)(=O)c1cccc2c(NC(=O)C(Cc3ccccc3)NC(=O)c3ccccc3)cccc12` (stereo not shown) [ST-539], the “TIM23 and TOM40 degradation” value (USP30 [2]; 18h A/O treatment, Hela-Parkin cells overexpressing USP30) is reported as “restored TIM23 and TOM40 degradation”, the “TOM20 ubiquitination versus ST-539 dosage” value (USP30 [2]; A/O treatment, ST-539 at indicated concentrations) is reported as “close correlation” and the “loss of TOM20 protein level” value (USP30 [2]; ST-539 at 10 μg/ml, A/O treatment, in the presence of USP30) is reported as ~ 90%. The “A/O induced mitophagy (lysosomal positive mt-Keima)” value ([3]; ST-539 3μg/ml prior to A/O, HeLa-Parkin cells expressing USP30) was “restored A/O induced mitophagy”, the “mitophagy in the absence of mitochondrial stress” value ([3]; cellular studies, no mitochondrial stress) was “minimal change” and the “A/O induced TOM20 ubiquitination and decline in TOM20 level” value ([4]; cells expressing ectopic Parkin and endogenous PINK1, ST-539 1 or 3μg/ml) was “further potentiated”. The “TOM20 ubiquitination independent of PINK1/Parkin” value ([4]; long term treatment (18 h), 3μg/ml ST-539, WT Hela or PINK1 KO cells) was “did not promote TOM20 ubiquitination”, the “basal and maximal respiration” value [5] was “slight increase” and the elongation of mitochondria (WT and Mfn2−/− MEF cells; Mfn2−/− MEF cells) was “did not induce the elongation of mitochondria significantly”. The mitochondrial morphology (WT and Mfn2−/− MEF cells; wild type MEFs) was “failed to change the mitochondrial morphology”, the AUC0-inf [6] was 4240 ng·h/mL and the AUC0-last [6] was 4162 ng·h/mL. The Cmax [6] was 1427 ng/mL, the MRT0-inf [6] was 4.27 h and the MRT0-last [6] was 3.86 h. For the same compound, the Tlast [6] was 24.0 h, the Tmax [6] was 1.33 h and the “area under the plasma drug concentration-time curve (AUC)” value [6] was ~ 4.2 μg•h/ml. For the same compound, the “maximum plasma concentration (Cmax)” value [6] was “about 1.4 μg/ml”, the “Tissue concentration, Brain, Mean” value [7] was 17.4 ng/g and the “Tissue concentration, Heart, Mean” value [7] was 37.0 ng/g. For the same compound, the “LC3-II/LC3-I ratio (LC3 I/II immunoblotting)” value (mt-Keima mice [8]; 25mg/kg/day for 5 days, heart versus control hearts) was “increase; also recorded: increased levels of LC3-II”, the “cardiac mitophagy (mt-Keima red signal in the heart tissue)” value (mt-Keima mice [8]; 25mg/kg/day i.p. for 5 days, heart) was “marked induction of the red signal” and the “mitophagic flux in the hippocampus of the brain” value (mt-Keima mice [8]; 25mg/kg/day i.p. for 5 days, hippocampus (data not shown)) was “remains unchanged”. The “mitophagic flux in the liver” value (mt-Keima mice [8]; 25mg/kg/day i.p. for 5 days, liver) was “remains unchanged”, the “safety of the current dosage in mice” value (mt-Keima mice [9]) was “appears to be safe” and the “inhibition of USP30 enzyme function in vitro” value (USP30 [10]) was “selectively inhibit USP30 enzyme function”.

— article PMC8266733 (Acta physiologica (Oxford, England), 2021)
